Measurements reported in ChEMBL document CHEMBL4152188, “Design, synthesis and biological evaluation of C(4) substituted monobactams as antibacterial agents against multidrug-resistant Gram-negative bacteria” (Eur J Med Chem, 2018).
Values after ≈ are worked out from the molar mass of the structure shown.

What was measured:
Assay type in all cases: functional
Pseudomonas aeruginosa [1] = assay: Selectivity index, ratio of MIC for against IMP-4 producing Pseudomonas aeruginosa isolate 209321 to MIC for against IMP-4 producing Pseudomonas aeruginosa isolate 209321 in presence of BPL
Klebsiella pneumoniae [2] = assay: Antibacterial activity against KPC-2 producing Klebsiella pneumoniae isolate 209735 after 18 hrs in presence of BPL by CLSI broth microdilution method; settings: isolate 209735, 18 h
Outline: (§1)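 CLSI broth microdilution against clinical isolates (ESBL E. coli, KPC-2 MDR K. pneumoniae, IMP-4 MDR P. aeruginosa; five per species). Iron limitation: Mueller-Hinton broth supplemented with 16 mg/liter 2,2'-bipyridyl to complex iron and induce iron uptake systems. Read-out: MIC.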

Pseudomonas aeruginosa [3] = assay: Antibacterial activity against IMP-4 producing Pseudomonas aeruginosa isolate 207272 after 18 hrs in presence of BPL by CLSI broth microdilution method; settings: isolate 207272, 18 h; outline: as §1
Escherichia coli [4] = assay: Antibacterial activity against Escherichia coli isolate 210737 after 18 hrs by CLSI broth microdilution method; settings: isolate 210737, 18 h
Escherichia coli [5] = assay: Antibacterial activity against extended-spectrum beta-lactamase producing Escherichia coli isolate 212648 after 18 hrs by CLSI broth microdilution method; settings: isolate 212648, 18 h
Pseudomonas aeruginosa [6] = assay: Selectivity index, ratio of MIC for against IMP-4 producing Pseudomonas aeruginosa isolate 209471 to MIC for against IMP-4 producing Pseudomonas aeruginosa isolate 209471 in presence of BPL
Escherichia coli [7] = assay: Antibacterial activity against extended-spectrum beta-lactamase producing Escherichia coli isolate 209285 after 18 hrs in presence of BPL by CLSI broth microdilution method; settings: isolate 209285, 18 h; outline: as §1
Pseudomonas aeruginosa [8] = assay: Antibacterial activity against IMP-4 producing Pseudomonas aeruginosa isolate 207272 after 18 hrs by CLSI broth microdilution method; settings: isolate 207272, 18 h
Escherichia coli [9] = assay: Selectivity index, ratio of MIC for against Escherichia coli isolate 210737 to MIC for Escherichia coli isolate 210737 in presence of BPL
Klebsiella pneumoniae [10] = assay: Antibacterial activity against KPC-2 producing Klebsiella pneumoniae isolate 209632 after 18 hrs in presence of BPL by CLSI broth microdilution method; settings: isolate 209632, 18 h; outline: as §1
Escherichia coli [11] = assay: Antibacterial activity against extended-spectrum beta-lactamase producing Escherichia coli isolate 208687 after 18 hrs by CLSI broth microdilution method; settings: isolate 208687, 18 h
Klebsiella pneumoniae [12] = assay: Antibacterial activity against KPC-2 producing Klebsiella pneumoniae isolate 209735 after 18 hrs by CLSI broth microdilution method; settings: isolate 209735, 18 h
Pseudomonas aeruginosa [13] = assay: Selectivity index, ratio of MIC for against IMP-4 producing Pseudomonas aeruginosa isolate 208247 to MIC for against IMP-4 producing Pseudomonas aeruginosa isolate 208247 in presence of BPL
Pseudomonas aeruginosa [14] = assay: Antibacterial activity against IMP-4 producing Pseudomonas aeruginosa isolate 208247 after 18 hrs by CLSI broth microdilution method; settings: isolate 208247, 18 h
Escherichia coli [15] = assay: Antibacterial activity against extended-spectrum beta-lactamase producing Escherichia coli isolate 208687 after 18 hrs in presence of BPL by CLSI broth microdilution method; settings: isolate 208687, 18 h; outline: as §1
Escherichia coli [16] = assay: Selectivity index, ratio of MIC for against extended-spectrum beta-lactamase producing Escherichia coli isolate 106342 to MIC for extended-spectrum beta-lactamase producing Escherichia coli isolate 106342 in presence of BPL
Pseudomonas aeruginosa [17] = assay: Antibacterial activity against IMP-4 producing Pseudomonas aeruginosa isolate 209471 after 18 hrs by CLSI broth microdilution method; settings: isolate 209471, 18 h
Pseudomonas aeruginosa [18] = assay: Antibacterial activity against IMP-4 producing Pseudomonas aeruginosa isolate 212886 after 18 hrs by CLSI broth microdilution method; settings: isolate 212886, 18 h
Klebsiella pneumoniae [19] = assay: Selectivity index, ratio of MIC for against KPC-2 producing Klebsiella pneumoniae isolate 212229 to MIC for against KPC-2 producing Klebsiella pneumoniae isolate 212229 in presence of BPL
Escherichia coli [20] = assay: Antibacterial activity against extended-spectrum beta-lactamase producing Escherichia coli isolate 106342 after 18 hrs in presence of BPL by CLSI broth microdilution method; settings: isolate 106342, 18 h; outline: as §1
Pseudomonas aeruginosa [21] = assay: Antibacterial activity against IMP-4 producing Pseudomonas aeruginosa isolate 209471 after 18 hrs in presence of BPL by CLSI broth microdilution method; settings: isolate 209471, 18 h; outline: as §1
Escherichia coli [22] = assay: Selectivity index, ratio of MIC for against extended-spectrum beta-lactamase producing Escherichia coli isolate 208687 to MIC for extended-spectrum beta-lactamase producing Escherichia coli isolate 208687 in presence of BPL
Klebsiella pneumoniae [23] = assay: Selectivity index, ratio of MIC for against KPC-2 producing Klebsiella pneumoniae isolate 212423 to MIC for against KPC-2 producing Klebsiella pneumoniae isolate 212423 in presence of BPL
Klebsiella pneumoniae [24] = assay: Antibacterial activity against KPC-2 producing Klebsiella pneumoniae isolate 212229 after 18 hrs in presence of BPL by CLSI broth microdilution method; settings: isolate 212229, 18 h; outline: as §1
Klebsiella pneumoniae [25] = assay: Antibacterial activity against KPC-2 producing Klebsiella pneumoniae isolate 212423 after 18 hrs in presence of BPL by CLSI broth microdilution method; settings: isolate 212423, 18 h; outline: as §1
Escherichia coli [26] = assay: Antibacterial activity against Escherichia coli isolate 210737 after 18 hrs in presence of BPL by CLSI broth microdilution method; settings: isolate 210737, 18 h; outline: as §1
Klebsiella pneumoniae [27] = assay: Selectivity index, ratio of MIC for against KPC-2 producing Klebsiella pneumoniae isolate 209735 to MIC for against KPC-2 producing Klebsiella pneumoniae isolate 209735 in presence of BPL
Klebsiella pneumoniae [28] = assay: Selectivity index, ratio of MIC for against KPC-2 producing Klebsiella pneumoniae isolate 212232 to MIC for against KPC-2 producing Klebsiella pneumoniae isolate 212232 in presence of BPL
Escherichia coli [29] = assay: Selectivity index, ratio of MIC for against extended-spectrum beta-lactamase producing Escherichia coli isolate 209285 to MIC for extended-spectrum beta-lactamase producing Escherichia coli isolate 209285 in presence of BPL
Escherichia coli [30] = assay: Antibacterial activity against extended-spectrum beta-lactamase producing Escherichia coli isolate 209285 after 18 hrs by CLSI broth microdilution method; settings: isolate 209285, 18 h
Klebsiella pneumoniae [31] = assay: Antibacterial activity against KPC-2 producing Klebsiella pneumoniae isolate 209632 after 18 hrs by CLSI broth microdilution method; settings: isolate 209632, 18 h
Pseudomonas aeruginosa [32] = assay: Antibacterial activity against IMP-4 producing Pseudomonas aeruginosa isolate 208247 after 18 hrs in presence of BPL by CLSI broth microdilution method; settings: isolate 208247, 18 h; outline: as §1
Escherichia coli [33] = assay: Antibacterial activity against extended-spectrum beta-lactamase producing Escherichia coli isolate 212648 after 18 hrs in presence of BPL by CLSI broth microdilution method; settings: isolate 212648, 18 h; outline: as §1
Pseudomonas aeruginosa [34] = assay: Antibacterial activity against IMP-4 producing Pseudomonas aeruginosa isolate 209321 after 18 hrs by CLSI broth microdilution method; settings: isolate 209321, 18 h
Pseudomonas aeruginosa [35] = assay: Antibacterial activity against IMP-4 producing Pseudomonas aeruginosa isolate 209321 after 18 hrs in presence of BPL by CLSI broth microdilution method; settings: isolate 209321, 18 h; outline: as §1
Klebsiella pneumoniae [36] = assay: Antibacterial activity against KPC-2 producing Klebsiella pneumoniae isolate 212232 after 18 hrs in presence of BPL by CLSI broth microdilution method; settings: isolate 212232, 18 h; outline: as §1
Klebsiella pneumoniae [37] = assay: Antibacterial activity against KPC-2 producing Klebsiella pneumoniae isolate 212229 after 18 hrs by CLSI broth microdilution method; settings: isolate 212229, 18 h
Escherichia coli [38] = assay: Antibacterial activity against extended-spectrum beta-lactamase producing Escherichia coli isolate 106342 after 18 hrs by CLSI broth microdilution method; settings: isolate 106342, 18 h
Klebsiella pneumoniae [39] = assay: Selectivity index, ratio of MIC for against KPC-2 producing Klebsiella pneumoniae isolate 209632 to MIC for against KPC-2 producing Klebsiella pneumoniae isolate 209632 in presence of BPL
Klebsiella pneumoniae [40] = assay: Antibacterial activity against KPC-2 producing Klebsiella pneumoniae isolate 212232 after 18 hrs by CLSI broth microdilution method; settings: isolate 212232, 18 h
Pseudomonas aeruginosa [41] = assay: Antibacterial activity against IMP-4 producing Pseudomonas aeruginosa isolate 212886 after 18 hrs in presence of BPL by CLSI broth microdilution method; settings: isolate 212886, 18 h; outline: as §1
Pseudomonas aeruginosa [42] = assay: Selectivity index, ratio of MIC for against IMP-4 producing Pseudomonas aeruginosa isolate 207272 to MIC for against IMP-4 producing Pseudomonas aeruginosa isolate 207272 in presence of BPL
Pseudomonas aeruginosa [43] = assay: Selectivity index, ratio of MIC for against IMP-4 producing Pseudomonas aeruginosa isolate 212886 to MIC for against IMP-4 producing Pseudomonas aeruginosa isolate 212886 in presence of BPL
Klebsiella pneumoniae [44] = assay: Antibacterial activity against KPC-2 producing Klebsiella pneumoniae isolate 212423 after 18 hrs by CLSI broth microdilution method; settings: isolate 212423, 18 h
Escherichia coli [45] = assay: Selectivity index, ratio of MIC for against extended-spectrum beta-lactamase producing Escherichia coli isolate 212648 to MIC for extended-spectrum beta-lactamase producing Escherichia coli isolate 212648 in presence of BPL

Structure (SMILES): Cc1nnc(SC[C@@H]2[C@H](NC(=O)/C(=N\OC(c3cc(=O)c(O)cn3O)C(C)C)c3csc(N)n3)C(=O)N2S(=O)(=O)O)s1 (stereo not given in full)
- Selectivity Index (Pseudomonas aeruginosa [1]): 1
- MIC (Klebsiella pneumoniae [2]): 0.5 µg/mL
- MIC (Pseudomonas aeruginosa [3]): 64 µg/mL
- MIC (Escherichia coli [4]): 0.5 µg/mL (≈ 0.757 µM)
- MIC (Escherichia coli [5]): 0.5 µg/mL (≈ 0.757 µM)
- Selectivity Index (Pseudomonas aeruginosa [6]): 1
- MIC (Escherichia coli [7]): 1 µg/mL
- MIC (Pseudomonas aeruginosa [8]): 64 µg/mL (≈ 96.9 µM)
- Selectivity Index (Escherichia coli [9]): 2
- MIC (Klebsiella pneumoniae [10]): 0.25 µg/mL
- MIC (Escherichia coli [11]): 2 µg/mL (≈ 3.03 µM)
- MIC (Klebsiella pneumoniae [12]): 1 µg/mL (≈ 1.51 µM)
- Selectivity Index (Pseudomonas aeruginosa [13]): 1 - 4
- MIC (Pseudomonas aeruginosa [14]): > 64 µg/mL
- MIC (Escherichia coli [15]): 0.125 µg/mL
- Selectivity Index (Escherichia coli [16]): 2
- MIC (Pseudomonas aeruginosa [17]): 32 µg/mL (≈ 48.4 µM)
- MIC (Pseudomonas aeruginosa [18]): > 64 µg/mL
- Selectivity Index (Klebsiella pneumoniae [19]): 2
- MIC (Escherichia coli [20]): 0.5 µg/mL
- MIC (Pseudomonas aeruginosa [21]): 32 µg/mL
- Selectivity Index (Escherichia coli [22]): 16
- Selectivity Index (Klebsiella pneumoniae [23]): 2
- MIC (Klebsiella pneumoniae [24]): 0.5 µg/mL
- MIC (Klebsiella pneumoniae [25]): 0.5 µg/mL
- MIC (Escherichia coli [26]): 0.25 µg/mL
- Selectivity Index (Klebsiella pneumoniae [27]): 2
- Selectivity Index (Klebsiella pneumoniae [28]): 8
- Selectivity Index (Escherichia coli [29]): 4
- MIC (Escherichia coli [30]): 4 µg/mL (≈ 6.05 µM)
- MIC (Klebsiella pneumoniae [31]): 1 µg/mL (≈ 1.51 µM)
- MIC (Pseudomonas aeruginosa [32]): > 64 µg/mL
- MIC (Escherichia coli [33]): 0.25 µg/mL
- MIC (Pseudomonas aeruginosa [34]): 64 µg/mL (≈ 96.9 µM)
- MIC (Pseudomonas aeruginosa [35]): 64 µg/mL
- MIC (Klebsiella pneumoniae [36]): 0.25 µg/mL
- MIC (Klebsiella pneumoniae [37]): 1 µg/mL (≈ 1.51 µM)
- MIC (Escherichia coli [38]): 1 µg/mL (≈ 1.51 µM)
- Selectivity Index (Klebsiella pneumoniae [39]): 4
- MIC (Klebsiella pneumoniae [40]): 2 µg/mL (≈ 3.03 µM)
- MIC (Pseudomonas aeruginosa [41]): 16 µg/mL
- Selectivity Index (Pseudomonas aeruginosa [42]): 1
- Selectivity Index (Pseudomonas aeruginosa [43]): >4
- MIC (Klebsiella pneumoniae [44]): 1 µg/mL (≈ 1.51 µM)
- Selectivity Index (Escherichia coli [45]): 2
